What was measured:
[1] = tested on: P388; assay: Growth inhibition of mouse P388 cells by in vitro assay; assay type: functional, cell-based; details: read-out: I50
How it was run: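 P-388 murine leukemia cells kept in suspension culture were incubated with a range of diacridine concentrations. The concentration that reduced the rate of cell growth by 50% was taken as the I50.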

[2] = tested on: P388; assay: Antitumor activity against mouse P388 cells allografted in BDF/1 mouse assessed as increase in life span at optimal dose consecutively administered on day 1 to day 9 post challenge relative to control; assay type: functional
How it was run: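 P-388 tumour passaged as ascites in DBA/2 mice; 1×10^6 ascites cells given ip to BDF/1 mice on day 0. Drug given daily for 9 consecutive days from day 1 to groups of six mice at 20, 10, 5, 2.5, 1.25 and 0.625 mg/kg/day. Day of death recorded; % ILS calculated from treated vs control life spans; dose giving optimal % ILS reported.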

[3] = tested on: Mus musculus; assay: Toxicity in mouse P388 cells allografted BDF/1 mouse consecutively administered on day 1 to day 9 post challenge measured on day 5; assay type: organism-based

Compound	IC50 [1]	ILS [2]	LD10 [3]
CCCCOc1cccc2c(NCCCCCCCCNc3c4ccccc4nc4c(OCCCC)cccc34)c3ccccc3nc12	190 nM	7%	7.6 mg/kg/day
COc1ccc2c(NCCCCCCCCNc3c4ccc(OC)cc4nc4cc([N+](=O)[O-])ccc34)c3ccc([N+](=O)[O-])cc3nc2c1		21%	> 20 mg/kg/day
COc1ccc2c(NCCCCCCCCNc3c4ccc(OC)cc4nc4ccc(Cl)cc34)c3cc(Cl)ccc3nc2c1	160 nM	18%	7 mg/kg/day
c1ccc2c(NCCCCCCNc3c4ccccc4nc4ccccc34)c3ccccc3nc2c1	380 nM	54%	9 mg/kg/day
Brc1ccc2c(NCCCCCCCCNc3c4ccccc4nc4cc(Br)ccc34)c3ccccc3nc2c1	210 nM	9%	> 20 mg/kg/day
Clc1ccc2c(NCCCCCCCCNc3c4ccccc4nc4cc(Cl)ccc34)c3ccccc3nc2c1	230 nM	29%	> 20 mg/kg/day
CCCOc1ccc2c(NCCCCCCCCNc3c4ccccc4nc4cc(OCCC)ccc34)c3ccccc3nc2c1	210 nM	63%	5.5 mg/kg/day
CCc1cccc2c(NCCCCCCCCNc3c4ccccc4nc4c(CC)cccc34)c3ccccc3nc12	230 nM	42%	12 mg/kg/day
CCc1cccc2c(NCCCCCCCCCCNc3c4ccccc4nc4c(CC)cccc34)c3ccccc3nc12	150 nM	33%	13 mg/kg/day
Cc1ccc2c(NCCCCCCCCNc3c4ccccc4nc4cc(C)ccc34)c3ccccc3nc2c1.Cl		59%	7.3 mg/kg/day
COc1cccc2c(NCCCCCCCCNc3c4ccccc4nc4c(OC)cccc34)c3ccccc3nc12	290 nM	89%	13.5 mg/kg/day
COc1cccc2c(NCCCCCCNc3c4ccccc4nc4c(OC)cccc34)c3ccccc3nc12	190 nM	62%	12.5 mg/kg/day
CCCCOc1cccc2c(NCCCCCCNc3c4ccccc4nc4c(OCCCC)cccc34)c3ccccc3nc12	360 nM	7%	6.5 mg/kg/day
CCc1cccc2c(NCCNc3c4ccccc4nc4c(CC)cccc34)c3ccccc3nc12		20%	16 mg/kg/day
O=[N+]([O-])c1ccc2c(NCCCCCCNc3c4ccccc4nc4cc([N+](=O)[O-])ccc34)c3ccccc3nc2c1	480 nM	37%	> 20 mg/kg/day
c1ccc2c(NCCCCCCCCCCCCNc3c4ccccc4nc4ccccc34)c3ccccc3nc2c1	320 nM	10%	6.5 mg/kg/day
COc1ccc2nc3cc(Cl)ccc3c(NCCCCCCCCNc3c4ccc(Cl)cc4nc4ccc(OC)cc34)c2c1		9%	> 20 mg/kg/day
c1ccc2c(NCCCCCCCNc3c4ccccc4nc4ccccc34)c3ccccc3nc2c1	320 nM	67%	12.5 mg/kg/day
COc1ccc2c(NCCCCNc3c4ccccc4nc4cc(OC)ccc34)c3ccccc3nc2c1.Cl		10%	> 20 mg/kg/day
c1ccc2c(NCCCCCCCCCCCCNc3c4ccccc4nc4ncccc34)c3cccnc3nc2c1		10%	
COc1ccc2c(NCCCCCCCCNc3c4ccc(Cl)cc4nc4cc(OC)ccc34)c3ccc(Cl)cc3nc2c1.Cl		17%	> 20 mg/kg/day
CCOc1cccc2c(NCCCCCCCCNc3c4ccccc4nc4c(OCC)cccc34)c3ccccc3nc12		76%	13.5 mg/kg/day
COc1ccc2c(NCCCCCCCCNc3c4ccc(OC)cc4nc4c(OC)cccc34)c3cccc(OC)c3nc2c1	420 nM	66%	13 mg/kg/day
c1ccc2c(NCCCCNc3c4ccccc4nc4ccccc34)c3ccccc3nc2c1	2710 nM	13%	11 mg/kg/day
c1ccc2c(NCCCCCCCCCCNc3c4ccccc4nc4ncccc34)c3cccnc3nc2c1		22%	

Compound	IC50 [1]	ILS [2]	LD10 [3]
COc1ccc2c(NCCNc3c4ccccc4nc4cc(OC)ccc34)c3ccccc3nc2c1.Cl		0%	7.2 mg/kg/day
COc1ccc2nc3ccccc3c(NCCCCCCNc3c4ccccc4nc4ccc(OC)cc34)c2c1	320 nM	25%	8.6 mg/kg/day
c1ccc2c(NCCCCCCCCCCNc3c4ccccc4nc4ccccc34)c3ccccc3nc2c1	380 nM	33%	7 mg/kg/day
COc1cccc2c(NCCCCCCCCNc3c4ccc([N+](=O)[O-])cc4nc4c(OC)cccc34)c3ccc([N+](=O)[O-])cc3nc12.Cl		86%	> 20 mg/kg/day
Cl.Nc1ccc2c(NCCCCCCCCNc3c4ccccc4nc4cc(N)ccc34)c3ccccc3nc2c1		58%	> 20 mg/kg/day
c1ccc2c(NCCNc3c4ccccc4nc4ccccc34)c3ccccc3nc2c1	1420 nM	7%	4.3 mg/kg/day
COc1ccc2c(NCCCCCCNc3c4ccccc4nc4cc(OC)ccc34)c3ccccc3nc2c1	240 nM	71%	9.5 mg/kg/day
Cl.Nc1ccc2c(NCCCCCCNc3c4ccccc4nc4cc(N)ccc34)c3ccccc3nc2c1	210 nM	47%	> 20 mg/kg/day
c1ccc2c(NCCCCCCCCNc3c4ccccc4nc4ccccc34)c3ccccc3nc2c1	320 nM	60%	13.5 mg/kg/day
CCc1cccc2c(NCCCCCCNc3c4ccccc4nc4c(CC)cccc34)c3ccccc3nc12	230 nM	43%	16 mg/kg/day
CSc1ccc2c(NCCCCCCCCNc3c4ccccc4nc4cc(SC)ccc34)c3ccccc3nc2c1.Cl	370 nM	27%	8 mg/kg/day
Cc1ccc2c(NCCCCCCCCNc3c4ccccc4nc4c(C)c(C)ccc34)c3ccccc3nc2c1C.Cl		60%	8 mg/kg/day
CCCCOc1cccc2c(NCCNc3c4ccccc4nc4c(OCCCC)cccc34)c3ccccc3nc12		9%	12.5 mg/kg/day
Cl.Nc1ccc2nc3ccccc3c(NCCCCCCCCNc3c4ccccc4nc4ccc(N)cc34)c2c1		60%	> 20 mg/kg/day
COc1ccc2c(NCCCCCCCCCCNc3c4ccccc4nc4cc(OC)ccc34)c3ccccc3nc2c1.Cl		55%	8 mg/kg/day
c1ccc2c(NCCCCCNc3c4ccccc4nc4ccccc34)c3ccccc3nc2c1		36%	12.5 mg/kg/day
COc1ccc(C)c2c(NCCCCCCCCNc3c4ccccc4nc4c(OC)ccc(C)c34)c3ccccc3nc12.Cl		20%	12.5 mg/kg/day
COc1ccc2c(NCCCCCCCCNc3c4ccccc4nc4cc(OC)ccc34)c3ccccc3nc2c1		84%	10.5 mg/kg/day
CSc1cccc2c(NCCCCCCCCNc3c4ccccc4nc4c(SC)cccc34)c3ccccc3nc12	860 nM	13%	> 20 mg/kg/day
CCc1cccc2c(NCCCCNc3c4ccccc4nc4c(CC)cccc34)c3ccccc3nc12		10%	7.4 mg/kg/day
COc1ccc2nc3ccccc3c(NCCCCCCCCNc3c4ccccc4nc4ccc(OC)cc34)c2c1	190 nM	30%	6 mg/kg/day
CCCOc1cccc2c(NCCCCNc3c4ccccc4nc4c(OCCC)cccc34)c3ccccc3nc12.Cl		9%	9.8 mg/kg/day
CCCOc1ccc2c(NCCCCCCNc3c4ccccc4nc4cc(OCCC)ccc34)c3ccccc3nc2c1	320 nM	37%	6.8 mg/kg/day
O=[N+]([O-])c1ccc2c(NCCCCCCCCNc3c4ccccc4nc4cc([N+](=O)[O-])ccc34)c3ccccc3nc2c1	330 nM	45%	> 20 mg/kg/day
